Data on nine molecules can be found in ChEMBL document CHEMBL1140927, “Discovery of N-(3-fluorophenyl)-1-[(4-([(3S)-3-methyl-1-piperazinyl]methyl)phenyl)acetyl]-4-piperidinamine (GSK962040), the first small molecule motilin receptor agonist clinical candidate” (J Med Chem, 2009).

As usually defined, the half-life is how long it takes for the measured level to halve. Broadly, the EC50 is the concentration needed to bring the measured effect to its halfway point. For orientation: bioavailability means the share of a dose that reaches the circulation, judged against a reference dose that is usually intravenous. The term IC50 denotes the concentration needed to halve the response being measured. Usually Tmax stands for the time at which the peak concentration occurs. In general, Cmax refers to the maximum level reached in the sampled fluid or tissue. What is called solubility is the dissolved amount per volume that the medium holds.

The structures appear in SMILES notation.

Series [1] relates to Stomach. Put plainly: Potentiation of electric field stimulated-rabbit gastric antrum contraction at 0.3 uM. It is filed as functional, Oryctolagus cuniculus. In short, it runs like this:
(§1)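 Isolated native rabbit gastric antrum tissue. Cholinergic contractions are evoked by electrical field stimulation (EFS), and compound is added at the stated concentration. The read-out is % potentiation of EFS-evoked contractions, n = 4-8.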

Series [2] is described as follows: Half life in rabbit gastric antrum native tissue at 0.3 uM. It is filed as ADME, tissue-based, Oryctolagus cuniculus, Stomach.
In series [3] the test system is Stomach. Nature of the series: Potentiation of electric field stimulated-rabbit gastric antrum contraction at 0.1 uM. The series is classed as functional, Oryctolagus cuniculus. In short, it runs like this:
as §1

In series [4] the target is T1, Motilin receptor (Homo sapiens, UniProt O43193). Nature of the series: Agonist activity at human recombinant motilin receptor expressed in CHO cells assessed as increase in intracellular calcium by FLIPR assay. It is filed as functional, cell-based. In short, it runs like this:
(§2)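 CHO-K1 cells stably transfected with human motilin receptor, grown in DMEM/HamF-12 with 10% FBS, 2 mM GlutaMAX, 1 mg/mL Geneticin; seeded 10 000 cells/well, 24 h. Loaded with Fluo 4 (2.5 µM) in Tyrodes with probenecid, 1 h at 37.5 °C. Compound top final 12 µM, 1-in-4 dilutions; fluorescence read over 1 min; max change over baseline, four-parameter logistic fit; intrinsic activity = curve maximum relative to motilin maximum.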
In general terms: Calcium flux is commonly read through the fluorescence of an indicator in the cells.

The target of series [5] is T1, Motilin receptor. Nature of the series: Intrinsic activity at human recombinant motilin receptor expressed in CHO cells relative to motilin. The series is classed as cell-based. In short, it runs like this: as §2
Series [6] is described as follows: Protein binding in rat plasma. The series is classed as ADME, cell-free. To be noted: read-out: PPB (converted).
A short description of series [7]: Oral bioavailability in Beagle dog. It is filed as ADME, organism-based, Canis lupus familiaris. To be noted: in vivo. In outline: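 Three dogs, two study days 7 days apart: 1 h IV infusion of 2 mg free base/kg in 0.9% saline (0.4 mg/mL, 5 mL/kg/h), then same dogs oral gavage 5 mg free base/kg in 1% methylcellulose (1 mg/mL, 5 mL/kg); serial blood up to 30 h; LC/MS/MS, LLQ 5 ng/mL.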

The next series concerns the target T2, Cytochrome P450 1A2 (Homo sapiens, UniProt P05177).
T2 sequence (P05177 whole entry): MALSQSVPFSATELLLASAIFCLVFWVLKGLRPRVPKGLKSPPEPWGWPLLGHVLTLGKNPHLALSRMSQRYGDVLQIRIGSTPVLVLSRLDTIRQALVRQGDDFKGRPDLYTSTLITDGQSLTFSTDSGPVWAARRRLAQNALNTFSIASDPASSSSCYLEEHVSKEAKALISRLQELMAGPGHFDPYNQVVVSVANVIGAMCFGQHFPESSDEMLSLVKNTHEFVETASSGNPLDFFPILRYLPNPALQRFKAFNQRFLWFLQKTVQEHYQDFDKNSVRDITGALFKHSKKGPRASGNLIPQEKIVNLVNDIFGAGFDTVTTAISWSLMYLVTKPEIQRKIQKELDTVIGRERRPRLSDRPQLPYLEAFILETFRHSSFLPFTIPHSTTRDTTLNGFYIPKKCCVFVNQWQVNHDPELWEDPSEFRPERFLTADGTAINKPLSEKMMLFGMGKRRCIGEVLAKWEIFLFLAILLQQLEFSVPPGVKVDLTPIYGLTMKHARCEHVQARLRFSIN
Put plainly: Inhibition of human CYP1A2. The series is classed as ADME.

The next series deals with Cytochrome P450 2C19 (Homo sapiens, UniProt P33261). Nature of the series: Inhibition of human CYP2C19. The series is classed as ADME.
Sequence of Cytochrome P450 2C19 (P33261 whole entry): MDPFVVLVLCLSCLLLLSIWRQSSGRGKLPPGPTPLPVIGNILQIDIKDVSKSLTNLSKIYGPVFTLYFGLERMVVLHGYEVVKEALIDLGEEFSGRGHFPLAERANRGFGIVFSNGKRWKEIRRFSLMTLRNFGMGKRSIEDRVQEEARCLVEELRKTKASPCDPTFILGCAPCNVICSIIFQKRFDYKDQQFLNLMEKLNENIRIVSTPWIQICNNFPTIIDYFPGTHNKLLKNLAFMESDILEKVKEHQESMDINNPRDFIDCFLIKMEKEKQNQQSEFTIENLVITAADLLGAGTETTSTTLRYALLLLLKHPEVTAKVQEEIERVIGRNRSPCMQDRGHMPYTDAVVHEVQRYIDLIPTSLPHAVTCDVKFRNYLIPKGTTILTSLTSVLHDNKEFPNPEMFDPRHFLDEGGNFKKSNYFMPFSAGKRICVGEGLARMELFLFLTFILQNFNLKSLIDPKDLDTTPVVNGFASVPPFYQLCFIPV
A short description of series [8]: Oral bioavailability in Sprague-Dawley rat. It is filed as ADME, organism-based. The conditions noted are these: in vivo. In short, it runs like this:
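Male Sprague-Dawley rats (n = 3), two study days 2 days apart: 1 h IV infusion of 1 mg free base/kg in 0.9% saline (0.2 mg/mL, 5 mL/kg/h), then oral gavage 5 mg free base/kg in 1% methylcellulose; serial blood up to 12 h; LC/MS/MS, LLQ 5 ng/mL.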

The nature of series [9]: Tmax in Sprague-Dawley rat at 5 mg/kg, po. It is filed as ADME, organism-based. Further details: dose 5 mg/kg, route oral. The conditions noted are these: in vivo. In outline: (§3)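 Male Sprague-Dawley rats (n = 3), HCl salt suspended in 1% w/v methylcellulose at 1 mg free base/mL, oral gavage 5 mL/kg for 5 mg free base/kg; serial blood up to 12 h (8 h in a second study); diluted blood analysed by LC/MS/MS, LLQ 5 ng/mL.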

Series [10] addresses T3, Cytochrome P450 3A4 (Homo sapiens, UniProt P08684). Nature of the series: Inhibition of human CYP3A4 expressed in Escherichia coli using diethoxyfluorescein substrate assessed as decrease in enzyme activity by time dependent inhibition assay. It is filed as ADME. Further details: unit not given here.
Series [11] in a line: Protein binding in human plasma. The series is classed as ADME, cell-free. To be noted: read-out: PPB (converted).
The target in the next series is Cytochrome P450 2D6 (Homo sapiens, UniProt P10635). Nature of the series: Inhibition of human CYP2D6. The series is classed as ADME.
Sequence of Cytochrome P450 2D6 (P10635 whole entry): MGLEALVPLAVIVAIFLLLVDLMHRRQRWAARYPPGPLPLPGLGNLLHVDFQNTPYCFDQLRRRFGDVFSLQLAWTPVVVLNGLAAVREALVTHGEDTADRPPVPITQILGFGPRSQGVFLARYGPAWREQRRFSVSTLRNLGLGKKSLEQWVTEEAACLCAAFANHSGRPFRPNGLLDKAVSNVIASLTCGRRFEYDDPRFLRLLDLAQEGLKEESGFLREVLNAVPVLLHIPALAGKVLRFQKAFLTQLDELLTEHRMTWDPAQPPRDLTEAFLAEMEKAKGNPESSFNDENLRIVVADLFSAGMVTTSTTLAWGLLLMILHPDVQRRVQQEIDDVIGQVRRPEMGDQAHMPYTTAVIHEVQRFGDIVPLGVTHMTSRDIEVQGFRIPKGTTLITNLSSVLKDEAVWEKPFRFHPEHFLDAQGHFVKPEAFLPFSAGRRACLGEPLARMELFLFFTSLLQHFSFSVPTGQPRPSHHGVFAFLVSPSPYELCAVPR
Series [12] concerns Stomach. Nature of the series: Potentiation of electric field stimulated-rabbit gastric antrum contraction at 3 uM. The series is classed as functional, Oryctolagus cuniculus. In short, it runs like this: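 Isolated rabbit gastric antrum; cholinergic contractions evoked by electrical field stimulation, compound response expressed as % potentiation of EFS-evoked contraction, n = 4-8.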

The test system of another series is Rattus norvegicus. Put plainly: AUC (0 to t) in Sprague-Dawley rat at 5 mg/kg, po. More on the design: dose 5 mg/kg, route oral. The series is classed as ADME, organism-based, Plasma. The conditions noted are these: in vivo. In short, it runs like this:
as §3

Series [13] in a line: Cmax in Sprague-Dawley rat at 5 mg/kg, po. Further details: dose 5 mg/kg, route oral. It is filed as ADME, organism-based. To be noted: in vivo. In outline: as §3
A short description of series [14]: Half life in rabbit gastric antrum native tissue at 3 uM. The series is classed as ADME, tissue-based, Oryctolagus cuniculus, Stomach.
Series [15] has as its target Voltage-gated inwardly rectifying potassium channel KCNH2 (Homo sapiens, UniProt Q12809). Put plainly: Binding affinity to human ERG.
Series [16] relates to Stomach. Nature of the series: Potentiation of electric field stimulated-rabbit gastric antrum contraction at 1 uM. The series is classed as functional, Oryctolagus cuniculus. In outline:
as §1

A further series addresses Cytochrome P450 2C9 (Homo sapiens, UniProt P11712). Put plainly: Inhibition of human CYP2C9. The series is classed as ADME.
For series [17], the target named is Growth hormone secretagogue receptor type 1 (Homo sapiens, UniProt Q92847). Put plainly: Agonist activity at human Ghrelin receptor. It is filed as functional.
Sequence of Growth hormone secretagogue receptor type 1 (Q92847 whole entry): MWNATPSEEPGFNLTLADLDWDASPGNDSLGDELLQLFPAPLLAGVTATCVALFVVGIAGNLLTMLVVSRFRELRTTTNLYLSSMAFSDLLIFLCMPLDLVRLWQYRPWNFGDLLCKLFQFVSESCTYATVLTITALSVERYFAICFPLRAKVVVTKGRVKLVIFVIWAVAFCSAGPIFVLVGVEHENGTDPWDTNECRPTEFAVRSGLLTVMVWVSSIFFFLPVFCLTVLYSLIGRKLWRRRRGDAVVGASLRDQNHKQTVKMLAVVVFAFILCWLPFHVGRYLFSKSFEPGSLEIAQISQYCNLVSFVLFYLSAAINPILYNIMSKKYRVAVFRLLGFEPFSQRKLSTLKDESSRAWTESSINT
The target of series [18] is T3, Cytochrome P450 3A4. Nature of the series: Inhibition of human CYP3A4 expressed in Escherichia coli using 7BQ substrate by time dependent inhibition assay. The series is classed as ADME.
For series [19], the target named is T3, Cytochrome P450 3A4. Nature of the series: Inhibition of human CYP3A4 expressed in Escherichia coli using diethoxyfluorescein substrate by time dependent inhibition assay. The series is classed as ADME.
A short description of series [20]: Aqueous solubility of the compound. To be noted: aqueous medium. It is filed as physicochemical.

T1 sequence (O43193 whole entry): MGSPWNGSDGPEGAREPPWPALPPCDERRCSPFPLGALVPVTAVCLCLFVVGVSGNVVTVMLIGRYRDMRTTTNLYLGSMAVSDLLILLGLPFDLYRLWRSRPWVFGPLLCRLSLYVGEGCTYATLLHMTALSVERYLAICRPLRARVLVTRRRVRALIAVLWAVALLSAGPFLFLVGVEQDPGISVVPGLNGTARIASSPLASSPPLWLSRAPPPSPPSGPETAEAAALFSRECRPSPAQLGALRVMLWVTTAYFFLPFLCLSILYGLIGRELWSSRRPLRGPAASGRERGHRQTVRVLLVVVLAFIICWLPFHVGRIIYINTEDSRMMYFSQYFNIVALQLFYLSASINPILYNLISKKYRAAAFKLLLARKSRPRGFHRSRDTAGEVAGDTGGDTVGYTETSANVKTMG
T3 sequence (P08684 whole entry): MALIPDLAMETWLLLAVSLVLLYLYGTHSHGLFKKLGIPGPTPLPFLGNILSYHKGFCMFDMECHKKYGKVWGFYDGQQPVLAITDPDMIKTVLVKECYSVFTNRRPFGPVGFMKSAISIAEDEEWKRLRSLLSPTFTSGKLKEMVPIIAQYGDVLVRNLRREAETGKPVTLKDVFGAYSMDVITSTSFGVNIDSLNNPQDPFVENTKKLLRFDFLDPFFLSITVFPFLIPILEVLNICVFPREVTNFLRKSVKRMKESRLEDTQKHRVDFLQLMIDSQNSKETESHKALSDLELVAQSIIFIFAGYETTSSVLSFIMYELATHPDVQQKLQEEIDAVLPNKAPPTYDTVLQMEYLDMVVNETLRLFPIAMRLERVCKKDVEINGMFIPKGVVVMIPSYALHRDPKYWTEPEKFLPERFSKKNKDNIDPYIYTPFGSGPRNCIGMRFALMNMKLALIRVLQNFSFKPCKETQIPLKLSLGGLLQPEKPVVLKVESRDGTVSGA
Sequence of Cytochrome P450 2C9 (P11712 whole entry): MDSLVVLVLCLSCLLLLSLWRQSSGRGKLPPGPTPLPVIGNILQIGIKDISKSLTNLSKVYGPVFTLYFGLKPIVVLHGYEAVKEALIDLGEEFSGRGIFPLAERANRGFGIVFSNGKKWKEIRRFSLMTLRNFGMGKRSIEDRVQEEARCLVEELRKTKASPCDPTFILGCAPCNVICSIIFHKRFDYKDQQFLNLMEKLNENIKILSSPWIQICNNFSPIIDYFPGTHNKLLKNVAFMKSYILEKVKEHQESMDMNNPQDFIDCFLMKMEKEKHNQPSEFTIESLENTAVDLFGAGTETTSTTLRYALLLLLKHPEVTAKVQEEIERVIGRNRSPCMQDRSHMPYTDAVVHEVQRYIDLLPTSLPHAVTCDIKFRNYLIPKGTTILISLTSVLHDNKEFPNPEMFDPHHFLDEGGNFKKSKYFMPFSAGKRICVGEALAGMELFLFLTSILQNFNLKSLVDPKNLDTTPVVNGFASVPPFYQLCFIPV
Sequence of Voltage-gated inwardly rectifying potassium channel KCNH2 (Q12809 whole entry): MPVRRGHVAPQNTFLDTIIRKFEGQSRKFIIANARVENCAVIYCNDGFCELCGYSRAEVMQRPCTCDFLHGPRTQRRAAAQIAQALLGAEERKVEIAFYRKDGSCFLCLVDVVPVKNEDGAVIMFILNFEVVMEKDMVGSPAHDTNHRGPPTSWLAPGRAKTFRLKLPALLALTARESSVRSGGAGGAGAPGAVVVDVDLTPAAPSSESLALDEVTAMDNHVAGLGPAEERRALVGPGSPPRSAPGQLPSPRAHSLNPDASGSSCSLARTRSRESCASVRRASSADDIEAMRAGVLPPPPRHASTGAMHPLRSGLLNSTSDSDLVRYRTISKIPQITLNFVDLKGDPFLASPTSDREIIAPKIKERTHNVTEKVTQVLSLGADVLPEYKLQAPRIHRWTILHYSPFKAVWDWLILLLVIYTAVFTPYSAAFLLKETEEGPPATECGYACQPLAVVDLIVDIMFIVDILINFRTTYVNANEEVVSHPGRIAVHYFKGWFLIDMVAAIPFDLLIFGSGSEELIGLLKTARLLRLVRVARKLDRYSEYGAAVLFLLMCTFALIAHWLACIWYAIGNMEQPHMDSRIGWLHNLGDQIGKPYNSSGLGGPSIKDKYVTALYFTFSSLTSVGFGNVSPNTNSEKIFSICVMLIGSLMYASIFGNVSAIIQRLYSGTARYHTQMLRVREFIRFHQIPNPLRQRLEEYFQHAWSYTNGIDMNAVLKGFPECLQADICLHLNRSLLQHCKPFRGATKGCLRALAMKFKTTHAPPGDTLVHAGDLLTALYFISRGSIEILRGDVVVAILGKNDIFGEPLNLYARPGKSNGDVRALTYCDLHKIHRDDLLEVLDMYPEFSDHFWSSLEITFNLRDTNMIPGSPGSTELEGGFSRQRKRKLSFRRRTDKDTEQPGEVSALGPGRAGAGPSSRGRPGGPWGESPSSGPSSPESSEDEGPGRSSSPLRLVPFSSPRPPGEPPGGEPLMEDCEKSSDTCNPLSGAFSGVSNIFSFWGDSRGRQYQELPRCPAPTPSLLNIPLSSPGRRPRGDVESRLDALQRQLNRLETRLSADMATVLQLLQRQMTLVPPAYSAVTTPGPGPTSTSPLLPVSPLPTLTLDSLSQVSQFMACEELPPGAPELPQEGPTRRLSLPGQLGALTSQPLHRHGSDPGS

Take `CCCC[C@H](NC(=O)[C@H](CCCNC(=N)N)NC(=O)[C@H](CCC(N)=O)NC(=O)[C@H](CC(C)C)NC(=O)[C@H](CCC(=O)O)NC(=O)CNC(=O)[C@H](Cc1ccc(O)cc1)NC(=O)[C@@H](NC(=O)[C@H](Cc1ccccc1)NC(=O)[C@@H](NC(=O)[C@@H]1CCCN1C(=O)[C@@H](NC(=O)[C@@H](N)Cc1ccccc1)C(C)C)[C@@H](C)CC)[C@@H](C)O)C(=O)N[C@@H](CCC(N)=O)C(=O)N[C@@H](CCC(=O)O)C(=O)N[C@@H](CCCCN)C(=O)N[C@@H](CCC(=O)O)C(=O)N[C@@H](CCCNC(=N)N)C(=O)N[C@@H](CC(N)=O)C(=O)N[C@@H](CCCCN)C(=O)NCC(=O)N[C@@H](CCC(N)=O)C(=O)O`: the Activity in the series on Stomach [1] was determined as 740%; in the series with Stomach [3], 721%. In addition, the half-life at 0.3 µM in series [2] came to 11.4 min.
Take `C[C@@H]1CN(Cc2ccc(CCC(=O)N3CCC(Nc4ccc(F)cc4)CC3)cc2)C[C@H](C)N1`: the EC50 at Motilin receptor [4] was 50.1 nM. Further, on Motilin receptor [5], the Intrinsic activity turned out to be 0.9.
Turning to `C[C@H]1CN(Cc2ccc(CC(=O)N3CCC(Nc4cccc(F)c4)CC3)cc2)CCN1` [CAMICINAL], the Activity in the series with Stomach [1] is recorded as 53%; on Cytochrome P450 3A4 [10] it was 1.4; in the series with Stomach [12] it was 248%; in the series on Stomach [16] it was 108%. The fraction unbound is 0.37 in [6] and 0.17 in [11]. Moreover, the bioavailability in series [7] was 51%; in series [8] it was 48%. Besides, the IC50 against Cytochrome P450 1A2 is more than 100000 nM; at Cytochrome P450 2C19 it was more than 100000 nM; against Cytochrome P450 2D6, 34000 nM; in [15] it was 15800 nM; against Cytochrome P450 2C9 it was more than 100000 nM. Further, the Tmax in series [9] was found to be 120 min. The molecule also yielded an AUC in the series with Rattus norvegicus of 12 kg·min/L. In addition, the values for the EC50 (at Motilin receptor [4]; in series [17]) were 12.6 nM and more than 1000 nM, respectively. Moreover, the Cmax in series [13] came to 400 nM. Besides, the half-life at 3 µM in series [14] is 46.9 min.
`C[C@H]1CN(Cc2ccc(CCC(=O)N3CCC(Nc4cccc(F)c4)CC3)cc2)CCN1`: at Cytochrome P450 3A4 [10], the Activity came out at 3.2. Also, the IC50 at Cytochrome P450 3A4 [18] turned out to be 18000 nM; against Cytochrome P450 3A4 [19], 10000 nM. Further, at Motilin receptor [4], the EC50 was 25.1 nM. Further, the Intrinsic activity at Motilin receptor [5] worked out at 1.
On to `C[C@H]1CN(Cc2ccc(CC(=O)N3CCC(Nc4ccc(F)cc4)CC3)cc2)CCN1`, for which the EC50 on Motilin receptor [4] is 10 nM. The Intrinsic activity at Motilin receptor [5] worked out at 0.8.
As for `C[C@H]1CN(Cc2ccc(CC(=O)N3CCC(Nc4cccc(F)c4)CC3)cc2)CCN1`, on Motilin receptor [5], the Intrinsic activity is 0.9.
As to `CC[C@H](C)[C@H](NC(=O)[C@@H]1CCCN1C(=O)[C@@H](NC(=O)[C@@H](N)Cc1ccccc1)C(C)C)C(=O)N[C@@H](Cc1ccccc1)C(=O)N[C@H](C(=O)N[C@@H](Cc1ccc(O)cc1)C(=O)NCC(=O)N[C@@H](CCC(=O)O)C(=O)N[C@@H](CC(C)C)C(=O)N[C@@H](CCC(N)=O)C(=O)N[C@@H](CCCNC(=N)N)C(=O)N[C@@H](CCSC)C(=O)N[C@@H](CCC(N)=O)C(=O)N[C@@H](CCC(=O)O)C(=O)N[C@@H](CCCCN)C(=O)N[C@@H](CCC(=O)O)C(=O)N[C@@H](CCCNC(=N)N)C(=O)N[C@@H](CC(N)=O)C(=O)N[C@@H](CCCCN)C(=O)NCC(=O)N[C@@H](CCC(N)=O)C(=O)O)[C@@H](C)O`, the EC50 on Motilin receptor [4] was 0.0398 nM. Moreover, the Intrinsic activity on Motilin receptor [5] was 1.
`C[C@@H]1CN(Cc2ccc(C(C)(C)C(=O)N3CCC(Nc4ccc(F)cc4)CC3)cc2)C[C@H](C)N1`: the Activity at Cytochrome P450 3A4 [10] came out at 6.1. In addition, the EC50 on Motilin receptor [4] is 31.6 nM. Further, the Intrinsic activity at Motilin receptor [5] amounted to 0.7. On Cytochrome P450 3A4 [19], this molecule came in with an IC50 of 4700 nM.
`C[C@@H]1CN(Cc2ccc(-c3cccnc3C(=O)N3CCC(Nc4ccc(F)cc4)CC3)cc2)C[C@H](C)N1.Cl` yielded a solubility in [20] not below 1 µg/mL.
